We go through 37 molecules from ChEMBL document CHEMBL1154062, “Novel and potent small-molecule urotensin II receptor agonists” (Bioorg Med Chem, 2009).

Common to all, as to type: functional, cell-based
For experiment [1], the target named is T1, Urotensin-2 receptor (Homo sapiens) (UniProt Q9UKP6).
T1 sequence (whole entry): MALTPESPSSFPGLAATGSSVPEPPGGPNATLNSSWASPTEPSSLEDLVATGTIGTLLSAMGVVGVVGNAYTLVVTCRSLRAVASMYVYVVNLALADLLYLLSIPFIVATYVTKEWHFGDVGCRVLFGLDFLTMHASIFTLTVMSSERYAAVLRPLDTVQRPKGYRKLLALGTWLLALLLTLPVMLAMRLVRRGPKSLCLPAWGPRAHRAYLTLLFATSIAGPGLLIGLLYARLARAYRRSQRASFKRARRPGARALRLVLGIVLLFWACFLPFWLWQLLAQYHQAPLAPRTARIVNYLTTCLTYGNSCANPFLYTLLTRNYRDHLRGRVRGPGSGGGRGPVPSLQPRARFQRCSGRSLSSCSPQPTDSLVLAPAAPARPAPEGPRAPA
As to the kind of experiment: (§1) Agonist activity against human urotensin 2 receptor expressed in […] cells assessed as beta-galactosidase activity after 5 days by R-SAT assay. The procedure, abridged: (§2)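 NIH-3T3 cells grown to 80% confluence in DMEM with 10% bovine calf serum, transiently transfected in roller bottles for 18 h with human UT receptor plus β-galactosidase marker, then frozen. Thawed cells were plated in DMEM with 0.4% calf serum and 30% UltraCulture onto compound. They were incubated 5 days in 5% CO2, with reporter read at 420 nm. Eight doses in triplicate; EC50 from 2–5 determinations; efficacy normalized to UII = 100%.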

The target of experiment [2] is T1, Urotensin-2 receptor (Homo sapiens). As to the kind of experiment: Agonist activity against human urotensin 2 receptor expressed in […] cells assessed as beta-galactosidase activity after 5 days by R-SAT assay relative to urotensin 2. The method in brief: as §2
For a further experiment, the target named is T2, Urotensin-2 receptor (Homo sapiens, UniProt Q9UKP6).
T2 sequence (Q9UKP6 whole entry): T1 sequence (whole entry)
The description is as §1. The method in brief: as §2

Activity calls are given as the source filed them. No cut-off for these calls is given here. Bounds are passed on as bounds.

As to `Cc1ccc(C(CCN(C)C)NC(=O)c2cccc(-c3ccc4ccccc4c3)c2)cc1` (configuration not stated), in experiment [1], the pEC50 entry was “inactive”. Also, the Efficacy result in experiment [2] is “inactive”. As for `Cc1ccc(C(CCN(C)C)NC(=O)c2ccc(-c3ccccc3)cc2)cc1` (configuration not stated), the EC50 (in general, the concentration giving half of the maximal effect) on Urotensin-2 receptor is 200 nM. The Efficacy in experiment [2] came to 114%. With `CN(C)CCC(NC(=O)c1ccc(-c2ccccc2)cc1)c1ccc2ccccc2c1` (configuration not stated), the EC50 on Urotensin-2 receptor was 120 nM. In experiment [2], the Efficacy turned out to be 111%. For the molecule `CN(C)CCC1(c2ccc(Cl)cc2)Cc2ccccc2C(=O)O1` (configuration not stated), the 50% effective concentration (EC50) on Urotensin-2 receptor is at least 1120 nM. For the molecule `CN(C)CCCC(NC(=O)c1ccc(-c2ccccc2)cc1)c1ccc(Cl)cc1` (configuration not stated), the EC50 on Urotensin-2 receptor is 316 nM. The Efficacy in experiment [2] was 91%.

In the case of `CN(C)CCC(NC(=O)c1ccc(-c2ccccc2)cc1)c1ccc(Cl)cc1` (configuration not stated), the Efficacy in experiment [2] worked out at 116%. With `CN(C)CCC(NC(=O)c1ccc(-c2ccc3ccccc3c2)cc1)c1ccc(Cl)cc1` (configuration not stated), the concentration giving a half-maximal response (EC50) on Urotensin-2 receptor was 309 nM. In experiment [2], the Efficacy turned out to be 131%. For `O=C(NC(CCN1CCCCC1)c1ccc(Cl)cc1)c1ccc(-c2ccccc2)cc1` (configuration not stated), the EC50 on Urotensin-2 receptor is 661 nM. Moreover, the Efficacy in experiment [2] was 57%.

Take `CN(C)CCC(NC(=O)c1cccc(-c2ccc3ccccc3c2)c1)c1ccc(Cl)cc1` (configuration not stated): the 50% effective concentration (EC50) at Urotensin-2 receptor was 363 nM. Besides, in experiment [2], the Efficacy came to 41%.

`COc1ccc(-c2ccc(C(=O)NC(CCN(C)C)c3ccc(Cl)cc3)cc2)cc1` (configuration not stated): the half-maximal effective concentration (EC50) at Urotensin-2 receptor was 74.1 nM. In addition, the Efficacy in experiment [2] was determined as 143%.

For the molecule `CO[C@@H](C(=O)N[C@H](CCN(C)C)c1ccc2ccccc2c1)c1ccccc1`, the EC50 on Urotensin-2 receptor is 2750 nM. In experiment [2], the Efficacy came out at 53%. The like results for `COc1ccc(-c2cccc(C(=O)NC(CCN(C)C)c3ccc(Cl)cc3)c2)cc1` (configuration not stated) were, in that order, 575 nM and 78%. The like results for `CN(C)CC[C@H](NC(=O)c1ccc(-c2ccc(Cl)cc2)cc1)c1ccc2ccccc2c1` were, in that order, 22.9 nM and 129%.

For `CN(C)CCCC(NC(=O)c1ccccc1)c1ccc(Cl)cc1` (configuration not stated), the half-maximal effective concentration (EC50) on Urotensin-2 receptor is 3800 nM. In experiment [2], the Efficacy stood at 77%. For `O=C(NC(CCN1CCCCC1)c1ccc(Cl)cc1)c1ccccc1` (configuration not stated), the half-maximal effective concentration (EC50) at Urotensin-2 receptor is 6460 nM. Besides, in experiment [2], the Efficacy worked out at 55%. Take `CN(C)CCC(NC(=O)c1cccc(-c2ccc(Cl)cc2)c1)c1ccc(Cl)cc1` (configuration not stated): the concentration for a half-maximal effect (EC50) at Urotensin-2 receptor was 437 nM. Moreover, the Efficacy in experiment [2] came to 63%. For `Cc1ccc(C(CCN(C)C)NC(=O)c2ccc(-c3ccc(Cl)cc3)cc2)cc1` (configuration not stated), on Urotensin-2 receptor, the EC50 is 126 nM. Besides, the Efficacy in experiment [2] came to 108%. For `CN(C)CC[C@@H](NC(=O)c1ccc(-c2ccc(Cl)cc2)cc1)c1ccc2ccccc2c1`, the concentration for a half-maximal effect (EC50) on Urotensin-2 receptor was 457 nM. Moreover, the Efficacy in experiment [2] was 53%. In the case of `COc1ccc(-c2ccc(C(=O)NC(CCN(C)C)c3ccc(C)cc3)cc2)cc1` (configuration not stated), the EC50 at Urotensin-2 receptor is 347 nM. The Efficacy in experiment [2] was found to be 119%.

Turning to `CN(C)CC[C@H](NC(=O)c1ccc(-c2ccccc2)cc1)c1ccc(Cl)cc1`, the Efficacy in experiment [2] is 116%. As to `CN(C)CCC(NC(=O)c1cccc(-c2ccc3ccccc3c2)c1)c1ccc2ccccc2c1` (configuration not stated), the EC50 at Urotensin-2 receptor was 3470 nM. As for `Cc1ccc(C(CCN(C)C)NC(=O)c2ccc(-c3ccc4ccccc4c3)cc2)cc1` (configuration not stated), the EC50 at Urotensin-2 receptor was 813 nM. For the same molecule, the Efficacy in experiment [2] is 83%.

For the molecule `Cc1ccc(C(CCN(C)C)NC(=O)c2cccc(-c3ccc(Cl)cc3)c2)cc1` (configuration not stated), the EC50 on Urotensin-2 receptor is 646 nM. The Efficacy in experiment [2] amounted to 39%.

With `COc1ccc(-c2cccc(C(=O)NC(CCN(C)C)c3ccc4ccccc4c3)c2)cc1` (configuration not stated), on Urotensin-2 receptor, the 50% effective concentration (EC50) is 646 nM. In addition, the Efficacy in experiment [2] amounted to 50%.

Regarding `CN(C)CCC(NC(=O)c1ccc(-c2ccc(Cl)cc2)cc1)c1ccc2ccccc2c1` (configuration not stated), the 50% effective concentration (EC50) at Urotensin-2 receptor was 43.7 nM. In addition, in experiment [2], the Efficacy turned out to be 129%. Turning to `CN(C)CCC(NC(=O)c1cccc(-c2ccccc2)c1)c1ccc(Cl)cc1` (configuration not stated), the concentration giving a half-maximal response (EC50) at Urotensin-2 receptor was 575 nM. The Efficacy in experiment [2] was 92%. Turning to `Cc1ccc(C(CCN(C)C)NC(=O)c2cccc(-c3ccccc3)c2)cc1` (configuration not stated), the 50% effective concentration (EC50) at Urotensin-2 receptor is 813 nM. Moreover, the Efficacy in experiment [2] came out at 45%.

For the molecule `CN(C)CCC(NC(=O)c1ccc(-c2ccc3ccccc3c2)cc1)c1ccc2ccccc2c1` (configuration not stated), at Urotensin-2 receptor, the concentration giving a half-maximal response (EC50) was 525 nM. The Efficacy in experiment [2] is 77%.

On to `CO[C@@H](C(=O)N[C@@H](CCN(C)C)c1ccc(Cl)cc1)c1ccccc1`, for which the Efficacy in experiment [2] worked out at 165%.

Consider `COc1ccc(-c2ccc(C(=O)NC(CCN(C)C)c3ccc4ccccc4c3)cc2)cc1` (configuration not stated), for which the concentration for a half-maximal effect (EC50) at Urotensin-2 receptor was 105 nM. Also, the Efficacy in experiment [2] was determined as 111%. Take `CN(C)CC[C@@H](NC(=O)c1ccc(-c2ccccc2)cc1)c1ccc(Cl)cc1`: the Efficacy in experiment [2] was 96%. In the case of `CO[C@@H](C(=O)N[C@@H](CCN(C)C)c1ccc2ccccc2c1)c1ccccc1`, the EC50 at Urotensin-2 receptor is 741 nM. Also, the Efficacy in experiment [2] worked out at 140%. With `COc1ccc(-c2cccc(C(=O)NC(CCN(C)C)c3ccc(C)cc3)c2)cc1` (configuration not stated), the EC50 at Urotensin-2 receptor is 1070 nM. In experiment [2], the Efficacy was 69%. With `CN(C)CCC(NC(=O)c1cccc(-c2ccc(Cl)cc2)c1)c1ccc2ccccc2c1` (configuration not stated), the concentration giving a half-maximal response (EC50) at Urotensin-2 receptor was 1100 nM. The Efficacy in experiment [2] worked out at 45%. For `CN(C)CCC(NC(=O)c1ccc(-c2ccc(Cl)cc2)cc1)c1ccc(Cl)cc1` (configuration not stated), the EC50 on Urotensin-2 receptor was 75.9 nM. Moreover, the Efficacy in experiment [2] is 137%. With `CN(C)CCC(NC(=O)c1cccc(-c2ccccc2)c1)c1ccc2ccccc2c1` (configuration not stated), at Urotensin-2 receptor, the EC50 was 537 nM. Further, the Efficacy in experiment [2] worked out at 67%.

Consider `CO[C@@H](C(=O)N[C@H](CCN(C)C)c1ccc(Cl)cc1)c1ccccc1`, for which the Efficacy in experiment [2] stood at 112%.
